Data taken from ChEMBL document CHEMBL4706565, “Anti-glioma effects of 2-aminothiophene-3-carboxamide derivatives, ANO1 channel blockers” (Eur J Med Chem, 2020).
Activity calls are given as the source filed them. The rule behind the calls is not given here.

What was measured:
U138-MG = experiment: Antiproliferative activity against human U138 cells overexpressing ANO1 assessed as reduction in cell viability measured after 72 hrs by Celltiter-glo assay; assay type: functional
In short: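 5.0×10^3 cells/well seeded, overnight, then compounds added as 1:4 serial dilutions in DMSO; viability read after 72 h with CellTiter-Glo luminescence. GI50 from fitted dose-response curves; triplicate wells, SD from three independent experiments. DMEM for U251 and U138, MEM for U87MG, both with 10% FBS and pen/strep, 37 °C, 5% CO2.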

U-251 [1] = experiment: Inhibition of colony formation in human U251 cells at 3 uM incubated for 14 days by crystal violet dye based assay; assay type: functional, cell-based; details: time 14.0 day
In short: (§1)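 U251 cells, 1.0×10^3 per well, treated with compound (1, 3 or 10 μM) for 2 weeks at 37 °C, 5% CO2. Colonies stained 24 h with crystal violet in methanol/formaldehyde/PBS, washed, extracted with 10% acetic acid and read at A570 nm. Compared against DMSO control.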

[2] = molecular target: T1, Anoctamin-1 (Homo sapiens) (UniProt Q5XXA6); experiment: Inhibition of human ANO1 channel expressed in HEK293 cells at 10 uM incubated for 10 mins by FLIPR assay relative to control; assay type: cell-based
T1 sequence (whole entry): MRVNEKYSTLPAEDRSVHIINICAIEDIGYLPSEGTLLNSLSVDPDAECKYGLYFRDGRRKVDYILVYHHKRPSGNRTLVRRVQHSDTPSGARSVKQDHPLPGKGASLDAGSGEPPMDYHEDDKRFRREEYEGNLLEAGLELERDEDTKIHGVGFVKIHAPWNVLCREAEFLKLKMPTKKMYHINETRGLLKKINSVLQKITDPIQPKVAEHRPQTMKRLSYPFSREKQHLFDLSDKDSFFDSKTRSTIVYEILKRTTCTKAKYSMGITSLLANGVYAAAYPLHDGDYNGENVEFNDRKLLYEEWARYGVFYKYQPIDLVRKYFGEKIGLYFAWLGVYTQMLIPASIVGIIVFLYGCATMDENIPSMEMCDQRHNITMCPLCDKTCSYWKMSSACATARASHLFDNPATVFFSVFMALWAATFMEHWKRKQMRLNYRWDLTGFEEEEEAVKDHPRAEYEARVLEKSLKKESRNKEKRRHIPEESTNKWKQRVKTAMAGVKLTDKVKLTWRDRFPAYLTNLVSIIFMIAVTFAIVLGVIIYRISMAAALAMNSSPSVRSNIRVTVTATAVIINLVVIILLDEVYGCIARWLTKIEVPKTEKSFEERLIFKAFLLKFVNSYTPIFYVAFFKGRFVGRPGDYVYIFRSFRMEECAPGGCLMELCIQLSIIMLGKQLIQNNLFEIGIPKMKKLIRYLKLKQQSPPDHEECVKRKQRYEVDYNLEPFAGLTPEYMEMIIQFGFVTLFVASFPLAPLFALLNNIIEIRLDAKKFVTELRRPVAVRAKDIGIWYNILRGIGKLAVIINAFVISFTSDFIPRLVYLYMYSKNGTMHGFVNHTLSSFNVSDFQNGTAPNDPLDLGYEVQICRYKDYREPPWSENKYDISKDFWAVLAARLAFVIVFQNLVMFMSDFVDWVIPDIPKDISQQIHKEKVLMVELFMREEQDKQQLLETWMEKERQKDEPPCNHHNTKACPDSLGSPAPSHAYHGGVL
In short: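 HEK293 cells expressing human ANO1, 50,000 cells/well, plated overnight. Loaded with FLIPR Red membrane-potential dye in HEPES-buffered saline (pH 7.4) for 40-60 min at room temperature. Compound added for 10 min at room temperature, final DMSO 0.5%.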

U-251 [3] = experiment: Inhibition of colony formation in human U251 cells incubated for 14 days by crystal violet dye based assay; assay type: functional, cell-based; details: dose 1-10 µM, time 14.0 day; in short: as §1
U-251 [4] = experiment: Inhibition of colony formation in human U251 cells at 10 uM incubated for 14 days by crystal violet dye based assay; assay type: functional; details: U-251, 336 h, time 14 day
In short: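 Colonies stained 24 h with crystal violet in methanol/formaldehyde/PBS, washed, extracted with 10% acetic acid and read at A570 nm. Compared against DMSO control.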

[5] = molecular target: T2, Anoctamin-1 (Mus musculus) (UniProt Q8BHY3); experiment: Inhibition of GFP-fused mouse ANO1 channel expressed in HEK293A cells assessed as inhibition of current amplitude at 10 uM at membrane potential of +80 mV by patch clamp electrophysiology assay; assay type: cell-based; details: HEK293-A
T2 sequence (whole entry): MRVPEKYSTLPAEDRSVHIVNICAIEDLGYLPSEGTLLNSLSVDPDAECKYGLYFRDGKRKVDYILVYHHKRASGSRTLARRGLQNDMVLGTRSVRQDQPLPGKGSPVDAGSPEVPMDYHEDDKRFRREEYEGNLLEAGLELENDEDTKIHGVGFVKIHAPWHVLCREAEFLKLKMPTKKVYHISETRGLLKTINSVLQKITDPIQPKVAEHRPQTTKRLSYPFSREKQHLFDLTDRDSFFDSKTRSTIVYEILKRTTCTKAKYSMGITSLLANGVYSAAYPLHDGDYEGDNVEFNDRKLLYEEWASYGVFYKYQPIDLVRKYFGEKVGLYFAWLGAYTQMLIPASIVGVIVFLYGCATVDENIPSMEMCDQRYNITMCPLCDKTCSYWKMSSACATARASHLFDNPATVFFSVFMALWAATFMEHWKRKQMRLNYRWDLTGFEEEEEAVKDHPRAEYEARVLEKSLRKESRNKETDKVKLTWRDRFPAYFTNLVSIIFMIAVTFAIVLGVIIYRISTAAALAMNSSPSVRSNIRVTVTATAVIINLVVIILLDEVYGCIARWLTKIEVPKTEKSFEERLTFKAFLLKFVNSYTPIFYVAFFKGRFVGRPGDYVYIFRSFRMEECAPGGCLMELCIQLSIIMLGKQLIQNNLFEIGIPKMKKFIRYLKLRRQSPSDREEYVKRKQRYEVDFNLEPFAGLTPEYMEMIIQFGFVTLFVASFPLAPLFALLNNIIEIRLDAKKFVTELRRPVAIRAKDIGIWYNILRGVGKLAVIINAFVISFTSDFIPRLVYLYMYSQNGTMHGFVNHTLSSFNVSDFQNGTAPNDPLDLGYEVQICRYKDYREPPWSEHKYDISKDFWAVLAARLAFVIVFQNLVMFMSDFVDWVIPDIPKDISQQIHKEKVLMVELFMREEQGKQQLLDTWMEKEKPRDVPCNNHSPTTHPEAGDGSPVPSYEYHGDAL
In short: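 Whole-cell recording at room temperature in HEK293A cells transfected with GFP-mANO1, GFP-mANO2 or GFP-mTTYH1. 1 s ramps from +80 to -80 mV, holding potential -10 mV. For ANO1/ANO2: pipette CsCl 146 mM with Ca-EGTA-NMDG, pH 7.3; bath NaCl-based, pH 7.3. For TTYH1: Tris-aspartate pipette (pH 7.2) and Tris-HCl bath (pH 7.4), with […] and BaCl2 added to block K+ channels, and hypotonic (220 mOsm/kg) bath. Washout recordings assessed reversibility.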

Row | inhibition [2] [%] | inhibition [5] [%] | Structure (SMILES) | GI50 (U138-MG) [µM] | inhibition (U-251 [1]) | inhibition (U-251 [3]) | inhibition at 10 µM (U-251 [4]) [%]
1 | 86.9 | 50.6 | CC(C)(C)C(=O)Nc1sc2c(c1C(N)=O)CCC(C(C)(C)C)C2 (configuration not stated) | 22.2 | Active | Dose-dependent effect | 96.6
2 | 72.2 | 57.6 | NC(=O)c1c(NC(=S)NC(=O)c2ccc(Cl)cc2)sc2c1CCC2 | 13.2 | Active | Dose-dependent effect | 96.4
